Results as given in ChEMBL document CHEMBL3769301, “Novel cis-selective and non-epimerisable C3 hydroxy azapodophyllotoxins targeting microtubules in cancer cells” (Eur J Med Chem, 2016).
Calls of active or inactive are those of the source. The rule behind the calls is not given here.

Columns and labels:
Assay type in all cases: cell-based
[1] = test system: MCF7; assay: Induction of microtubule cytoskeleton destabilization in human MCF7 cells assessed as nuclear atypia at 250 nM after 6 hrs by Hoechst 33342 staining-based confocal fluorescence microscopy
Procedure, shortened: (§1)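 MCF-7 cells in RPMI 1640 with 10% FBS were grown on glass coverslips for 42 h to 70–80% confluency. They were exposed to 250 nM compound or 0.01% DMSO for 6 h, then fixed in methanol at −20 °C for 10 min. Staining used anti-α-tubulin (1:2000) with Alexa488 secondary (1:400) and Hoechst 33342 (1 μg/ml), imaged by confocal microscopy (63x oil). There were three independent experiments, each in duplicate.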

[2] = test system: MCF7; assay: Induction of microtubule cytoskeleton destabilization in human MCF7 cells assessed as pyknosis at 250 nM after 6 hrs by Hoechst 33342 staining-based confocal fluorescence microscopy; procedure, shortened: as §1
[3] = test system: MCF7; assay: Induction of microtubule cytoskeleton destabilization in human MCF7 cells assessed as uncongressed/misaligned chromosomes at 250 nM after 6 hrs by Hoechst 33342 staining-based confocal fluorescence microscopy; procedure, shortened: as §1
[4] = test system: MCF7; assay: Inhibition of microtubule cytoskeleton polymerization in human MCF7 cells assessed as repolymerization at 250 nM pretreated for 6 hrs followed by incubation for 30 mins on ice then rewarmed to 37 degC for 30 mins by Hoechst 33342 staining-based confocal fluorescence microscopy
Procedure, shortened: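 Pre-treatment: MCF-7 cells on coverslips were exposed to 250 nM compound or 0.01% DMSO for 6 h, then held at 4 °C on ice for 30 min. One set was fixed after cold depolymerisation; the others were returned to 37 °C/5% CO2 for 30 min to repolymerise. Cells were fixed in −20 °C methanol, stained for α-tubulin and Hoechst, and imaged by confocal microscopy. There were three independent experiments.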

[5] = test system: MCF7; assay: Induction of microtubule cytoskeleton destabilization in human MCF7 cells assessed as shorter and more disorderd microtubule at 250 nM after 6 hrs by Hoechst 33342 staining-based confocal fluorescence microscopy; procedure, shortened: as §1
[6] = test system: MCF7; assay: Induction of microtubule cytoskeleton destabilization in human MCF7 cells assessed as accumulation of binucleate cells at 250 nM after 6 hrs by Hoechst 33342 staining-based confocal fluorescence microscopy; procedure, shortened: as §1
[7] = test system: MCF7; assay: Inhibition of microtubule cytoskeleton polymerization in human MCF7 cells assessed as repolymerization at 250 nM cells preincubated on ice followed rewarmed to 37 degC in presence of compound for 30 mins by Hoechst 33342 staining-based confocal fluorescence microscopy
Procedure, shortened: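 No pre-treatment: after 42 h on coverslips, MCF-7 cells were held on ice for 30 min to depolymerise microtubules. A cold control set was fixed at once; the rest were rewarmed for 30 min at 37 °C/5% CO2 with 250 nM compound or 0.01% DMSO. All were fixed in methanol at −20 °C, stained for α-tubulin and Hoechst, and examined by confocal imaging. There were three independent experiments.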

[8] = test system: MCF7; assay: Induction of microtubule cytoskeleton destabilization in human MCF7 cells assessed as abberation in spindle morphology and polarity at 250 nM after 6 hrs by Hoechst 33342 staining-based confocal fluorescence microscopy; procedure, shortened: as §1

Row | Compound | Activity [1] | Activity [2] | Activity [3] | inhibition [4] | Activity [5] | Activity [6] | inhibition [7] | Activity [8]
1 | COc1cc([C@@H]2c3cc4c(cc3[C@H](O)[C@H]3COC(=O)[C@H]23)OCO4)cc(OC)c1OC | Active | Active | – | – | – | – | – | –
2 | O=C1OC[C@]2(O)Nc3c(c4cccnc4c4ncccc34)[C@@H](c3ccccc3C(F)(F)F)[C@@H]12 (mixture of isomers) | Active | Active | Active | inactive | Active | Active | inactive | Active
3 | O=C1OC[C@]2(O)Nc3c(c4cccnc4c4ncccc34)[C@@H](c3ccccc3OC(F)(F)F)[C@H]12 (mixture of isomers) | Active | Active | Active | inactive | Active | Active | inactive | Active
